Measured values published in ChEMBL document CHEMBL3994569, “Synthesis, anti-varicella-zoster virus and anti-cytomegalovirus activity of quinazoline-2,4-diones containing isoxazolidine and phosphonate substructures” (Eur J Med Chem, 2017).

Key:
Human alphaherpesvirus 3 [1] = assay: Antiviral activity against thymidine kinase deficient Varicella-Zoster virus 07-1 infected in HEL cells assessed as reduction in virus plaque formation; format: functional, cell-based
In short: (§1)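 Confluent HEL fibroblast cultures were infected with VZV at an input of 100 PFU and incubated with varying compound concentrations. Plaques were counted once plaque formation was complete in untreated infected controls.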

Cytomegalovirus [2] = assay: Antiviral activity against Cytomegalovirus Davis infected in HEL cells assessed as reduction in virus plaque formation; format: functional, cell-based
In short: (§2)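 Confluent HEL fibroblast cultures infected with 100 PFU of HCMV and kept with varying compound concentrations. Plaques scored once plaque formation was complete in untreated infected controls.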

[3] = (§3) Cytotoxicity against HEL cells infected with Varicella-Zoster virus assessed as alteration in cell morphology by microscopic method; format: cell-based; conditions: human, HEL cells infected with Varicella-Zoster virus
In short: (§4)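 In the HEL cultures used for the antiviral assays, cell morphology was examined microscopically across varying compound concentrations. MCC is the minimum concentration causing a microscopically detectable alteration of cell morphology.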

Human alphaherpesvirus 3 [4] = assay: Antiviral activity against thymidine kinase expressing Varicella-Zoster virus OKA infected in HEL cells assessed as reduction in virus plaque formation; format: functional, cell-based, strain Oka vaccine; conditions: Human alphaherpesvirus 3, strain Oka vaccine, HEL; in short: as §1
CCRF-CEM = assay: Anti-proliferative activity against human CEM cells measured after 72 hrs by coulter counter method; format: ADME, cell-based
In short: (§5)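 Cells at 300,000–500,000 cells/mL, combined 1:1 by volume with compound dilutions, incubated at 37 °C: L1210 for two days, CEM for three days, HeLa for four days. Cells counted by Coulter counter.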

HeLa [5] = assay: Anti-proliferative activity against human HeLa cells measured after 72 hrs by coulter counter method; format: ADME, cell-based
L1210 = assay: Anti-proliferative activity against mouse L1210 cells measured after 48 hrs by coulter counter method; format: ADME, cell-based; in short: as §5
Cytomegalovirus [6] = assay: Antiviral activity against Cytomegalovirus AD169 infected in HEL cells assessed as reduction in virus plaque formation; format: functional, cell-based; in short: as §2
HEL [7] = assay: Cytotoxicity against HEL cells infected with Varicella-Zoster virus assessed as growth inhibition; format: cell-based; conditions: human, hel
[8] = (§6) Cytotoxicity against HEL cells infected with Cytomegalovirus assessed as alteration in cell morphology by microscopic method; format: cell-based; conditions: human, HEL cells infected with Cytomegalovirus; in short: as §4
HeLa [9] = assay: Anti-proliferative activity against human HeLa cells measured after 4 days by coulter counter method; format: ADME, cell-based; in short: as §5
HMEC-1 = assay: Anti-proliferative activity against HMEC1 cells by coulter counter method; format: ADME, cell-based, Homo sapiens
In short: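 HMEC-1 cells at 300,000–500,000 cells/mL, mixed 1:1 by volume with serial dilutions of test compound, incubated at 37 °C. Cell number counted by Coulter counter.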

HEL [10] = assay: as §3; format: cell-based; conditions: human, hel; in short: as §4
HEL [11] = assay: as §6; format: cell-based; conditions: human, hel; in short: as §4
HEL [12] = assay: Cytotoxicity against HEL cells infected with Cytomegalovirus assessed as growth inhibition; format: cell-based; conditions: human
Human adenovirus 2 = assay: Antiviral activity against Human adenovirus 2 infected in HEL cells assessed as reduction in virus-induced cytopathogenicity; format: functional, cell-based; conditions: Human mastadenovirus C
In short: (§7)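 Confluent HEL fibroblast monolayers were infected with 100 CCID50 of virus and incubated with varying concentrations of compound. Cytopathicity was scored once it was complete in untreated infected controls.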

Human alphaherpesvirus 1 [13] = assay: Antiviral activity against Herpes simplex virus 1 KOS infected in HEL cells assessed as reduction in virus-induced cytopathogenicity; format: functional, cell-based; conditions: Human alphaherpesvirus 1, KOS; in short: as §7
Human alphaherpesvirus 1 [14] = assay: Antiviral activity against thymidine kinase-deficient acyclovir-resistant Herpes simplex virus 1 KOS infected in HEL cells assessed as reduction in virus-induced cytopathogenicity; format: functional, cell-based; conditions: Human alphaherpesvirus 1, KOS; in short: as §7
Human alphaherpesvirus 2 = assay: Antiviral activity against Herpes simplex virus 2 G infected in HEL cells assessed as reduction in virus-induced cytopathogenicity; format: functional, cell-based; conditions: Human alphaherpesvirus 2, strain G
[15] = Cytotoxicity against virus infected HEL cells assessed as alteration in cell morphology by microscopic method; format: cell-based; conditions: human; in short: as §4
[16] = Human alphaherpesvirus 3, 07-1, HEL
[17] = Human betaherpesvirus 5, Davis, HEL
[18] = Human betaherpesvirus 5, AD169, HEL

`CCOP(=O)(OCC)[C@@H]1C[C@@H](Cn2c(=O)n(C(=O)c3ccccc3)c(=O)c3ccccc32)ON1C` showed an EC50 (Human alphaherpesvirus 3 [1]; [16]) of 13.7 µM, an EC50 (Cytomegalovirus [2]; [17]) of over 100 µM and an MCC [3] of at least 100 µM. For the same compound, the EC50 (Human alphaherpesvirus 3 [4]) was 7.5 µM, the IC50 (CCRF-CEM; Homo sapiens, CCRF-CEM, 72 h) was 70 µM and the IC50 (HeLa [5]) was 96 µM. It also gave an IC50 (L1210; Mus musculus, L1210, 48 h) of at least 159 µM, an EC50 (Cytomegalovirus [6]; [18]) of over 100 µM and a CC50 (HEL [7]) of over 100 µM. The MCC [8] was 100 µM.

`CCOP(=O)(OCC)[C@@H]1C[C@@H](Cn2ccc(=O)n(C(=O)c3ccccc3)c2=O)ON1C` showed an EC50 (Human alphaherpesvirus 3 [1]; [16]) of over 100 µM, an EC50 (Cytomegalovirus [2]; [17]) of over 100 µM and an MCC [3] of over 100 µM. The EC50 (Human alphaherpesvirus 3 [4]) was 83.6 µM, the IC50 (CCRF-CEM; Homo sapiens, CCRF-CEM, 72 h) was over 200 µM and the IC50 (HeLa [5]) was over 200 µM. For the same compound, the IC50 (L1210; Mus musculus, L1210, 48 h) was over 200 µM, the EC50 (Cytomegalovirus [6]; [18]) was over 100 µM and the MCC [8] was 100 µM.

Compound `CCOP(=O)(OCC)[C@H]1C[C@@H](Cn2c(=O)n(C(=O)c3ccccc3)c(=O)c3ccccc32)ON1C` has an EC50 (Human alphaherpesvirus 3 [1]; [16]) of 10.9 µM, an EC50 (Cytomegalovirus [2]; [17]) of over 100 µM and an MCC [3] of over 100 µM. It also gave an EC50 (Human alphaherpesvirus 3 [4]) of 7.7 µM, an IC50 (CCRF-CEM; Homo sapiens, CCRF-CEM, 72 h) of 74 µM and an IC50 (HeLa [5]) of over 200 µM. The IC50 (L1210; Mus musculus, L1210, 48 h) was over 200 µM, the EC50 (Cytomegalovirus [6]; [18]) was over 100 µM and the MCC [8] was 100 µM.

Work on `CCOP(=O)(OCC)[C@H]1C[C@@H](Cn2ccc(=O)n(C(=O)c3ccccc3)c2=O)ON1C` yielded an EC50 (Human alphaherpesvirus 3 [1]; [16]) of 88.4 µM, an EC50 (Cytomegalovirus [2]; [17]) of over 100 µM and an MCC [3] of over 100 µM. For the same compound, the EC50 (Human alphaherpesvirus 3 [4]) was 65.7 µM, the IC50 (CCRF-CEM; Homo sapiens, CCRF-CEM, 72 h) was over 200 µM and the IC50 (HeLa [5]) was over 200 µM. The IC50 (L1210; Mus musculus, L1210, 48 h) was over 200 µM, the EC50 (Cytomegalovirus [6]; [18]) was over 100 µM and the MCC [8] was 100 µM.

Compound `CCOP(=O)(OCC)C1CC(Cn2c(=O)n(Cc3ccc(F)cc3)c(=O)c3ccccc32)ON1Cc1ccccc1` (mixture of isomers; cis) has an EC50 (Human alphaherpesvirus 3 [1]; [16]) of over 4 µM, an IC50 (HeLa [9]; Homo sapiens, HeLa, 96 h) of 17 µM and an EC50 (Cytomegalovirus [2]) of over 4 µM. It also gave an IC50 (HMEC-1; Homo sapiens, HMEC-1) of 27 µM, an MCC (HEL [10]) of 20 µM and an EC50 (Human alphaherpesvirus 3 [4]) of over 4 µM. The IC50 (CCRF-CEM; Homo sapiens, CCRF-CEM, 72 h) was 17 µM, the IC50 (L1210; Mus musculus, L1210, 48 h) was 19 µM and the EC50 (Cytomegalovirus [6]; [18]) was over 4 µM. For the same compound, the MCC (HEL [11]) was 20 µM.

With `CCOP(=O)(OCC)C1CC(Cn2c(=O)n(Cc3cccc(F)c3)c(=O)c3ccccc32)ON1Cc1ccccc1` (mixture of isomers; cis) the EC50 (Human alphaherpesvirus 3 [1]; [16]) was over 20 µM, the IC50 (HeLa [9]; Homo sapiens, HeLa, 96 h) was 73 µM and the EC50 (Cytomegalovirus [2]) was over 20 µM. It also gave an IC50 (HMEC-1; hmec-1) of 204 µM, an MCC [3] of 100 µM and an EC50 (Human alphaherpesvirus 3 [4]) of over 20 µM. For the same compound, the IC50 (CCRF-CEM; ccrf-cem) was 49 µM, the IC50 (L1210; l1210) was 89 µM and the EC50 (Cytomegalovirus [6]) was over 20 µM. The MCC (HEL [11]) was 20 µM.

In the case of `CCOP(=O)(OCC)C1CC(Cn2c(=O)n(Cc3cccc(F)c3)c(=O)c3ccccc32)ON1Cc1ccccc1` (mixture of isomers; trans), the EC50 (Human alphaherpesvirus 3 [1]) is reported as 20 µM, the CC50 (HEL [12]) is reported as 20.8 µM and the IC50 (HeLa [9]; hela) is reported as 63 µM. For the same compound, the EC50 (Cytomegalovirus [2]) was 8.94 µM, the IC50 (HMEC-1; hmec-1) was 28 µM and the IC50 (CCRF-CEM; ccrf-cem) was 17 µM. For the same compound, the IC50 (L1210; l1210) was 17 µM, the EC50 (Cytomegalovirus [6]) was 9.9 µM and the MCC (HEL [11]) was 100 µM.

Compound `CCOP(=O)(OCC)[C@@H]1C[C@@H](Cn2c(=O)n(C(=O)c3ccc(F)cc3)c(=O)c3ccccc32)ON1C` (relative stereo) has an EC50 (Human alphaherpesvirus 3 [1]; [16]) of 10.7 µM, an EC50 (Human adenovirus 2) of 17.5 µM and an EC50 (Human alphaherpesvirus 1 [13]) of 39 µM. For the same compound, the EC50 (Cytomegalovirus [2]; [17]) was over 20 µM, the EC50 (Human alphaherpesvirus 1 [14]) was 9 µM and the EC50 (Human alphaherpesvirus 2) was 12 µM. For the same compound, the MCC [3] was at least 100 µM, the EC50 (Human alphaherpesvirus 3 [4]) was 6.9 µM and the IC50 (L1210; Mus musculus, L1210, 48 h) was over 250 µM. The EC50 (Cytomegalovirus [6]; [18]) was over 20 µM, the MCC [15] was at least 100 µM and the CC50 (HEL [7]) was 14.7 µM. It also gave an MCC [8] of 100 µM.

Compound `Cc1cn([C@H]2C[C@H](F)[C@@H](CO)O2)c(=O)[nH]c1=O` [ALOVUDINE] has an EC50 (Human adenovirus 2) of 10 µM and an MCC [15] of over 250 µM.

`O=c1[nH]c(=O)n([C@H]2C[C@H](O)[C@@H](CO)O2)cc1/C=C/Br` [BRIVUDINE] gave an EC50 (Human alphaherpesvirus 3 [1]; [16]) of 22.7 µM, an EC50 (Human alphaherpesvirus 2) of 146 µM and an MCC [3] of over 300 µM. It also gave an EC50 (Human alphaherpesvirus 3 [4]) of 0.005 µM, an MCC [15] of over 250 µM and a CC50 (HEL [7]) of 300 µM.

With `Nc1ccn(C[C@@H](CO)OCP(=O)(O)O)c(=O)n1` [CIDOFOVIR] the CC50 (HEL [12]) was over 300 µM, the EC50 (Human adenovirus 2) was 10 µM and the EC50 (Human alphaherpesvirus 1 [13]) was 2 µM. The EC50 (Cytomegalovirus [2]; [17]) was 0.81 µM, the EC50 (Human alphaherpesvirus 1 [14]) was 3.8 µM and the EC50 (Human alphaherpesvirus 2) was 2 µM. The EC50 (Cytomegalovirus [6]; [18]) was 1.44 µM, the MCC [15] was over 250 µM and the MCC [8] was over 300 µM.

With `Nc1nc(O)c2ncn(COC(CO)CO)c2n1` [GANCICLOVIR] the CC50 (HEL [12]) was over 350 µM, the EC50 (Cytomegalovirus [2]; [17]) was 6.5 µM and the EC50 (Human alphaherpesvirus 2) was 0.055 µM. For the same compound, the EC50 (Cytomegalovirus [6]; [18]) was 14.9 µM, the MCC [15] was over 100 µM and the MCC [8] was over 350 µM.

`Nc1ccn([C@H]2CC[C@@H](CO)O2)c(=O)n1` [ZALCITABINE] showed an EC50 (Human adenovirus 2) of 7.2 µM and an MCC [15] of over 250 µM.
